Results taken from ChEMBL document CHEMBL4699498 (J Med Chem, 2020).
Active and inactive are the calls of the source. No cut-off for these calls is given here.

Key:
CAPAN-1 = test: Antiproliferative activity against human CAPAN-1 cells assessed as cell growth inhibition incubated for 13 days by CCK-8 assay; format: functional, cell-based; details: CAPAN-1, 312 h
Outline: (§1)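 Cells were sub-cultured at least twice and seeded for 24 h before dosing. Compounds came from 10 mM DMSO stocks, given as 10 points of 3-fold serial dilution starting at 10-20 μM. Incubation was about 7 days (Capan-1 13 days) at 37 °C, 5% CO2. Read-out was CCK-8 absorbance at 450 nm, as % growth versus DMSO wells (duplicate wells). IC50 was fitted by nonlinear regression; three independent experiments.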

MDA-MB-436 = test: Antiproliferative activity against human MDA-MB-436 cells assessed as cell growth inhibition incubated for 7 days by CCK-8 assay; format: functional, cell-based; details: MDA-MB-436, 168 h; outline: as §1
[1] = target: von Hippel-Lindau disease tumor suppressor/Poly [ADP-ribose] polymerase 1 (Homo sapiens) (UniProt P09874+P40337); test: Protac activity at VHL/PARP1 in human MDA-MB-436 cells assessed as reduction in PARP1 protein level at 1 uM incubated for 24 hrs by western blot analysis; format: cell-based
von Hippel-Lindau disease tumor suppressor/Poly [ADP-ribose] polymerase 1 (Homo sapiens), sequence (P09874 whole entry, looked up): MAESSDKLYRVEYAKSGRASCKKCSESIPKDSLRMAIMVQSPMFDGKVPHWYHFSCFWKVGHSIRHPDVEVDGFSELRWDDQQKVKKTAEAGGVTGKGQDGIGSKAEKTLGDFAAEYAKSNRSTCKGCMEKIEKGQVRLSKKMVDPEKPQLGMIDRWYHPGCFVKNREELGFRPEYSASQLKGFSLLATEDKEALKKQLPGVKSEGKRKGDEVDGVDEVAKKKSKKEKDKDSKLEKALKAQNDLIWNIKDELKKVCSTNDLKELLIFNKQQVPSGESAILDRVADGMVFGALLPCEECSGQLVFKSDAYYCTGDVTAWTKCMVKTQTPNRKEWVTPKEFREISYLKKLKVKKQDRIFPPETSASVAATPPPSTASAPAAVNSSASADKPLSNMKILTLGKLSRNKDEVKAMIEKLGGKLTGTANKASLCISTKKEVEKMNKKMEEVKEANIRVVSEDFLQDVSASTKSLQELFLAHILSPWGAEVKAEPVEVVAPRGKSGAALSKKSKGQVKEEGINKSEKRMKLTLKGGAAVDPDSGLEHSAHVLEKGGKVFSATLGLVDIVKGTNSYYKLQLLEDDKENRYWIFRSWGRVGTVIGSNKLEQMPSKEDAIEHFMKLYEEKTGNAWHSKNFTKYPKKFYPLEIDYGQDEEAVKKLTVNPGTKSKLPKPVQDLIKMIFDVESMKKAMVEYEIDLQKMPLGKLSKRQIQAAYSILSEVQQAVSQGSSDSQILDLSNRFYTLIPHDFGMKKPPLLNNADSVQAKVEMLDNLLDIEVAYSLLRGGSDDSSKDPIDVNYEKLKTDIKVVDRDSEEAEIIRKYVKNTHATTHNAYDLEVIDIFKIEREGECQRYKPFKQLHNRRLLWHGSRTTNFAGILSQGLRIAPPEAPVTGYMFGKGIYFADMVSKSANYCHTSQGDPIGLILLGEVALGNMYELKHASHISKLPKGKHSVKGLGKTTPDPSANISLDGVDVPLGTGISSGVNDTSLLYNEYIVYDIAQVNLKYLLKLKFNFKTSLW
von Hippel-Lindau disease tumor suppressor/Poly [ADP-ribose] polymerase 1 (Homo sapiens), sequence (P40337 whole entry, looked up): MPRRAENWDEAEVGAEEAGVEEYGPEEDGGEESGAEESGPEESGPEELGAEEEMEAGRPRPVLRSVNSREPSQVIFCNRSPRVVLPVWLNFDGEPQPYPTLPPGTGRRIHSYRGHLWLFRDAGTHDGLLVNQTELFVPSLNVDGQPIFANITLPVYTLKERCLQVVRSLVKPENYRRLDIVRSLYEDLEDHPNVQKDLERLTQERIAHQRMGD

[2] = target: T1, Protein cereblon/Poly [ADP-ribose] polymerase 1 (Homo sapiens, UniProt P09874+Q96SW2); test: Protac activity at CRBN/PARP1 in human MDA-MB-436 cells assessed as induction of PARP1 degradation at 1 uM incubated for 24 hrs by Western blot analysis relative to control; format: cell-based
T1 sequence (P09874 2-1014 limits assumed): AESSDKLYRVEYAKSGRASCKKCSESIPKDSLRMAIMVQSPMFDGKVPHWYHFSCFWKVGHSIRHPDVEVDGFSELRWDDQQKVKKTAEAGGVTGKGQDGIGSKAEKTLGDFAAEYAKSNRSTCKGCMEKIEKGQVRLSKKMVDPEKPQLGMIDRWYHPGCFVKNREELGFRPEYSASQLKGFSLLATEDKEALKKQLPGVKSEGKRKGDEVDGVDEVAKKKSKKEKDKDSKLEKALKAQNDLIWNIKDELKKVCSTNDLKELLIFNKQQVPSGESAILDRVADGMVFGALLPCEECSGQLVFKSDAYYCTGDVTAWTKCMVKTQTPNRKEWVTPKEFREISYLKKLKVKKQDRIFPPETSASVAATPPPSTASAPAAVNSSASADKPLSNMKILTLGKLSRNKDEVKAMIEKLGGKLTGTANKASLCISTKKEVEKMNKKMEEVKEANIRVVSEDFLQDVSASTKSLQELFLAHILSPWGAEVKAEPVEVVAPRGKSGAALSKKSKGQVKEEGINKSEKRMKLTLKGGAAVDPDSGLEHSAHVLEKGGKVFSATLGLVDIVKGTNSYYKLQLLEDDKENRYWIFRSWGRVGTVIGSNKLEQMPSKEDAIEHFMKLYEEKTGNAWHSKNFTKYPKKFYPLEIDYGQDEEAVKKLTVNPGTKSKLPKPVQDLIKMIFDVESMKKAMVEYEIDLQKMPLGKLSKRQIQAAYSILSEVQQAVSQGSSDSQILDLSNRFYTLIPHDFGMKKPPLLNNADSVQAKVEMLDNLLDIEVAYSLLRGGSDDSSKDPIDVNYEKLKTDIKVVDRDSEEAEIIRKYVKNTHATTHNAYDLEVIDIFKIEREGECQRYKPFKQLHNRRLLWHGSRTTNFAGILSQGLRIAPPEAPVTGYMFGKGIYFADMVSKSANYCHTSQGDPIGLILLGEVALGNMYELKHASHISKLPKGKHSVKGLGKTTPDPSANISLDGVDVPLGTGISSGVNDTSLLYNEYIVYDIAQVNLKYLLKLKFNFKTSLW
T1 sequence (Q96SW2 whole entry partner): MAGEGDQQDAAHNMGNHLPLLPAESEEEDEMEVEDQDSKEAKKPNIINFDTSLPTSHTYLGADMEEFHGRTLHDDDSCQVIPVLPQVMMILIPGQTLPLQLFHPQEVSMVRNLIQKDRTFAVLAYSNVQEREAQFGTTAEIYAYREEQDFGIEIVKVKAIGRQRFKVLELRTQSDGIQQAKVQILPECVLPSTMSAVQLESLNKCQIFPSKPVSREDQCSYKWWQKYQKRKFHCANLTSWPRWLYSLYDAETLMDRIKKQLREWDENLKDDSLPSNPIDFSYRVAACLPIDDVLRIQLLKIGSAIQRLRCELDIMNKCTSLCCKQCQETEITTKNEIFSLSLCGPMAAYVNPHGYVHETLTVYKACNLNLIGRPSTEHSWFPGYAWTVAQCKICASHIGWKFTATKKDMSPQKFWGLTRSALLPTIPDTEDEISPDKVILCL
Outline: (§2)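 MDA-MB-436 cells (RPMI-1640, 10% FBS) seeded 24 h, then exposed to compound at 1, 10, 100 and 1000 nM for 24 h. Lysates in RIPA with protease inhibitors, 20-30 µg protein by SDS-PAGE, PARP1 immunoblot with β-tubulin loading control; PARP1/β-tubulin ratio normalized to DMSO control set at 100.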

[3] = target: T1, Protein cereblon/Poly [ADP-ribose] polymerase 1; test: Protac activity at CRBN/PARP1 in human MDA-MB-436 cells assessed as induction of PARP1 degradation at 100 nM incubated for 24 hrs by Western blot analysis relative to control; format: cell-based; outline: as §2
[4] = target: T1, Protein cereblon/Poly [ADP-ribose] polymerase 1; test: Protac activity at CRBN/PARP1 in human MDA-MB-436 cells assessed as induction of PARP1 degradation at 10 nM incubated for 24 hrs by Western blot analysis relative to control; format: cell-based; outline: as §2
[5] = target: T1, Protein cereblon/Poly [ADP-ribose] polymerase 1; test: Protac activity at CRBN/PARP1 in human SW620 cells assessed as reduction in PARP1 protein level at 0.01 to 10 uM incubated for 12 hrs by western blot analysis; format: cell-based; details: SW-620, dose microM 0.01-10, time 12.0 hrs
Outline: (§3)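 MDA-MB-436 or SW620 cells dosed at 1, 10, 100, 1000 nM and 10 µM for 12 h; PARP1 assessed by western blot of RIPA lysates (20-30 µg protein), β-tubulin as loading control.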

[6] = target: T1, Protein cereblon/Poly [ADP-ribose] polymerase 1; test: Protac activity at CRBN/PARP1 in human MDA-MB-436 cells assessed as reduction in PARP1 protein level at 0.01 to 10 uM incubated for 12 hrs by western blot analysis; format: cell-based; details: dose microM 0.01-10, time 12.0 hrs; outline: as §3
[7] = target: T1, Protein cereblon/Poly [ADP-ribose] polymerase 1; test: Protac activity at CRBN/PARP1 in human MDA-MB-436 cells assessed as induction of PARP1 degradation at 1 to 1000 nM incubated for 24 hrs by Western blot analysis; format: cell-based; details: dose nM 1-1000, time 24.0 hrs
Outline: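 PARP1 immunoblot of MDA-MB-436 lysates after 24 h exposure at 1, 10, 100 and 1000 nM; RIPA lysis, 20-30 µg protein per lane, β-tubulin as loading control, band density normalized to DMSO control.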

[8] = target: Poly [ADP-ribose] polymerase 1 (Homo sapiens, UniProt P09874); test: Inhibition of recombinant human C-terminal His-tagged PARP1 expressed in Sf9 insect cells preincubated for 20 mins in presence of activated DNA followed by […] addition and further incubated for 2 hrs by chemiluminescence assay
Poly [ADP-ribose] polymerase 1, sequence (P09874 whole entry): as the sequence (P09874 whole entry, looked up) above

[9] = target: T1, Protein cereblon/Poly [ADP-ribose] polymerase 1; test: Protac activity at CRBN/PARP1 in human Capan1 cells assessed as induction of PARP1 degradation at 1 to 1000 nM incubated for 24 hrs by Western blot analysis; format: cell-based; details: CAPAN-1, dose nM 1-1000, time 24.0 hrs
Outline: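 Capan-1 cells were treated 24 h (1-1000 nM, or a wider dose range for DC50). Lysis was in RIPA buffer with protease inhibitors, and 20-30 μg protein was blotted. PARP1 was normalized to β-tubulin and to DMSO control, quantified by densitometry. DC50 came from two independent experiments.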

Structure (SMILES) | IC50 (CAPAN-1) | IC50 (MDA-MB-436) | further results
O=C(CCCCCCCCCCCCC(=O)N1CCN(C(=O)c2cc(Cc3n[nH]c(=O)c4ccccc34)ccc2F)CC1)NCCNc1cccc2c1C(=O)N(C1CCC(=O)NC1=O)C2=O (centres undefined) | 118 nM | 25 nM | –
Cc1ncsc1-c1ccc(CNC(=O)[C@@H]2C[C@@H](O)CN2C(=O)[C@@H](NC(=O)CCCNC(=O)CCCCCCCCCCC(=O)N2CCN(C(=O)c3cc(Cc4n[nH]c(=O)c5ccccc45)ccc3F)CC2)C(C)(C)C)cc1 | 870 nM | 680 nM | Activity [1]: inactive
O=C(COc1cccc2c1C(=O)N(C1CCC(=O)NC1=O)C2=O)NCCCC(=O)N1CCN(C(=O)c2cc(Cc3n[nH]c(=O)c4ccccc34)ccc2F)CC1 (centres undefined) | > 10000 nM | > 10000 nM | –
O=C(CCCCCNC(=O)COc1cccc2c1C(=O)N(C1CCC(=O)NC1=O)C2=O)NCCCC(=O)N1CCN(C(=O)c2cc(Cc3n[nH]c(=O)c4ccccc34)ccc2F)CC1 (centres undefined) | 8700 nM | 1900 nM | –
O=C(CCCCCCC(=O)N1CCN(C(=O)c2cc(Cc3n[nH]c(=O)c4ccccc34)ccc2F)CC1)NCCNc1cccc2c1C(=O)N(C1CCC(=O)NC1=O)C2=O (centres undefined) | 4100 nM | 830 nM | –
O=C(CCCCCCCCCCC(=O)N1CCN(C(=O)c2cc(Cc3n[nH]c(=O)c4ccccc34)ccc2F)CC1)NCCNc1ccc2c(c1)C(=O)N(C1CCC(=O)NC1=O)C2=O (centres undefined) | 159 nM | 35 nM | –
Cc1ncsc1-c1ccc(CNC(=O)[C@@H]2C[C@@H](O)CN2C(=O)[C@@H](NC(=O)CNC(=O)CCCCCCCCCCC(=O)N2CCN(C(=O)c3cc(Cc4n[nH]c(=O)c5ccccc45)ccc3F)CC2)C(C)(C)C)cc1 | 1600 nM | 1200 nM | Activity [1]: inactive
Cc1ncsc1-c1ccc(CNC(=O)[C@@H]2C[C@@H](O)CN2C(=O)[C@@H](NC(=O)CCCCCNC(=O)CCCCCCCCCCC(=O)N2CCN(C(=O)c3cc(Cc4n[nH]c(=O)c5ccccc45)ccc3F)CC2)C(C)(C)C)cc1 | 170 nM | 120 nM | Activity [1]: inactive
O=C(CCCCCCCCCCCC(=O)N1CCN(C(=O)c2cc(Cc3n[nH]c(=O)c4ccccc34)ccc2F)CC1)NCCNc1cccc2c1C(=O)N(C1CCC(=O)NC1=O)C2=O (centres undefined) | 87 nM | 21 nM | –
O=C(CCCCCCCCCCC(=O)N1CCN(C(=O)c2cc(Cc3n[nH]c(=O)c4ccccc34)ccc2F)CC1)NCCCOCCOCCOCCCNc1cccc2c1C(=O)N(C1CCC(=O)NC1=O)C2=O (centres undefined) | 154 nM | 65 nM | –
Cc1ncsc1-c1ccc(CNC(=O)[C@@H]2C[C@@H](O)CN2C(=O)[C@@H](NC(=O)CCCCCCCCCCC(=O)N2CCN(C(=O)c3cc(Cc4n[nH]c(=O)c5ccccc45)ccc3F)CC2)C(C)(C)C)cc1 | 87 nM | 54 nM | Activity [1]: inactive
O=C(CCCNC(=O)COc1cccc2c1C(=O)N(C1CCC(=O)NC1=O)C2=O)NCCCCCC(=O)N1CCN(C(=O)c2cc(Cc3n[nH]c(=O)c4ccccc34)ccc2F)CC1 (centres undefined) | 3100 nM | 1200 nM | –
O=C(CCCCCCCCCCC(=O)N1CCN(C(=O)c2cc(Cc3n[nH]c(=O)c4ccccc34)ccc2F)CC1)NCCCCNc1cccc2c1C(=O)N(C1CCC(=O)NC1=O)C2=O (centres undefined) | 131 nM | 39 nM | Activity [2]: 45%; Activity [3]: 90.5%; Activity [4]: 70%
O=C(CCCCCCCCCC(=O)N1CCN(C(=O)c2cc(Cc3n[nH]c(=O)c4ccccc34)ccc2F)CC1)NCCNc1cccc2c1C(=O)N(C1CCC(=O)NC1=O)C2=O (centres undefined) | 264 nM | 29 nM | –
O=C(CCCNC(=O)COc1cccc2c1C(=O)N(C1CCC(=O)NC1=O)C2=O)NCCCC(=O)N1CCN(C(=O)c2cc(Cc3n[nH]c(=O)c4ccccc34)ccc2F)CC1 (centres undefined) | > 10000 nM | 5300 nM | –
O=C(CCCCCCCCCCC(=O)N1CCN(C(=O)c2cc(Cc3n[nH]c(=O)c4ccccc34)ccc2F)CC1)NCCOCCNc1cccc2c1C(=O)N(C1CCC(=O)NC1=O)C2=O (centres undefined) | 120 nM | 47 nM | –
O=C(CCCCCCCCCCC(=O)N1CCN(C(=O)c2cc(Cc3n[nH]c(=O)c4ccccc34)ccc2F)CC1)NCCCCCCNc1cccc2c1C(=O)N(C1CCC(=O)NC1=O)C2=O (centres undefined) | 110 nM | 42 nM | –
O=C(CCCCCCCCCCC(=O)N1CCN(C(=O)c2cc(Cc3n[nH]c(=O)c4ccccc34)ccc2F)CC1)NCCOCCOCCNc1cccc2c1C(=O)N(C1CCC(=O)NC1=O)C2=O (centres undefined) | 134 nM | 64 nM | –
O=C(CCCCCNC(=O)COc1cccc2c1C(=O)N(C1CCC(=O)NC1=O)C2=O)NCCCCCC(=O)N1CCN(C(=O)c2cc(Cc3n[nH]c(=O)c4ccccc34)ccc2F)CC1 (centres undefined) | 1500 nM | 950 nM | –
O=C(CCCCCNC(=O)CNc1cccc2c1C(=O)N(C1CCC(=O)NC1=O)C2=O)NCCCCCC(=O)N1CCN(C(=O)c2cc(Cc3n[nH]c(=O)c4ccccc34)ccc2F)CC1 (centres undefined) | 2200 nM | 1700 nM | –
O=C(COc1cccc2c1C(=O)N(C1CCC(=O)NC1=O)C2=O)NCCCCCC(=O)N1CCN(C(=O)c2cc(Cc3n[nH]c(=O)c4ccccc34)ccc2F)CC1 (centres undefined) | > 10000 nM | 9400 nM | –
O=C(CCCCCCCCC(=O)N1CCN(C(=O)c2cc(Cc3n[nH]c(=O)c4ccccc34)ccc2F)CC1)NCCNc1cccc2c1C(=O)N(C1CCC(=O)NC1=O)C2=O (centres undefined) | 495 nM | 123 nM | –
O=C(CCCCC(=O)N1CCN(C(=O)c2cc(Cc3n[nH]c(=O)c4ccccc34)ccc2F)CC1)NCCNc1cccc2c1C(=O)N(C1CCC(=O)NC1=O)C2=O (centres undefined) | > 10000 nM | > 10000 nM | –
O=C(CCCNC(=O)CNc1cccc2c1C(=O)N(C1CCC(=O)NC1=O)C2=O)NCCCCCC(=O)N1CCN(C(=O)c2cc(Cc3n[nH]c(=O)c4ccccc34)ccc2F)CC1 (centres undefined) | 7100 nM | 2200 nM | –
O=C(CCCCCCCCCCC(=O)N1CCN(C(=O)c2cc(Cc3n[nH]c(=O)c4ccccc34)ccc2F)CC1)NCCNc1cccc2c1CN(C1CCC(=O)NC1=O)C2=O (centres undefined) | 194 nM | 92 nM | –
CN(CCOCCOCCOCCOCCOCCOCCNc1cccc2c1C(=O)N(C1CCC(=O)NC1=O)C2=O)Cc1ccc(-c2[nH]c3cc(F)cc4c3c2CCNC4=O)cc1 (centres undefined) | 950 nM | 710 nM | Activity [5]: Active; Activity [6]: Active
CN1C(=O)CCC(N2C(=O)c3cccc(NCCNC(=O)CCCCCCCCCCC(=O)N4CCN(C(=O)c5cc(Cc6n[nH]c(=O)c7ccccc67)ccc5F)CC4)c3C2=O)C1=O (centres undefined) | – | – | Activity [7]: inactive; IC50 [8]: 2.64 nM; Activity [9]: inactive
